Results: ChEMBL document CHEMBL4689842, “EUbOPEN Chemogenomics Library wave 1” (2021)

Tested on: Fibroblast
Assay: Multiplex assay against human fibroblast
Assay type: toxicity, cell-based
Method in brief: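 Compound was added to live cells that had been stained at seeding with Hoechst33342, BioTracker Green Microtubule Cytoskeleton Dye, MitoTracker Red and Annexin V Alexa Fluor 680, and imaging followed on a CQ1 microscope at 37°C and 5% CO2. CellPathfinder machine-learning gating divided cells into Hoechst high-intensity objects or normal cells, normal cells into healthy, pyknosed or fragmented nuclei, and pyknosed cells into mitotic or apoptotic. Tubulin, mitochondrial-mass and membrane-permeability phenotypes are per cents of healthy-nucleus cells.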

[1] = 12 h, 1 µM, compound concentration 1 uM, replicate 1
[2] = 12 h, 1 µM, compound concentration 1 uM, replicate 2
[3] = 12 h, 10 µM, compound concentration 10 uM, replicate 1
[4] = 12 h, 10 µM, compound concentration 10 uM, replicate 2
[5] = 24 h, 1 µM, compound concentration 1 uM, replicate 1
[6] = 24 h, 1 µM, compound concentration 1 uM, replicate 2
[7] = 24 h, 10 µM, compound concentration 10 uM, replicate 1
[8] = 24 h, 10 µM, compound concentration 10 uM, replicate 2

NC(=O)c1cccc(-c2cc(Nc3ccc(OC(F)(F)F)cc3)ncn2)c1
Population Apoptotic (%) [1]: 80%
Population Fragmented Nuclei (%) [1]: 30%
Population Healthy Nuclei (%) [1]: 53%
Population Hoechst High Intensity Objects (%) [1]: 10%
Population Membrane Permeable-Phenotype (%) [1]: 5%
Population Mitochondria Different-Phenotype (%) [1]: 6%
Population Mitotic Cells (%) [1]: 20%
Population Normal (%) [1]: 89%
Population Pyknosed Nuclei (%) [1]: 16%
Population Tubulin-Different-Phenotype (%) [1]: 5%
Total Cell Count [1]: 205
Population Apoptotic (%) [2]: 20%
Population Fragmented Nuclei (%) [2]: 42%
Population Healthy Nuclei (%) [2]: 48%
Population Hoechst High Intensity Objects (%) [2]: 39%
Population Membrane Permeable-Phenotype (%) [2]: 11%
Population Mitochondria Different-Phenotype (%) [2]: 23%
Population Mitotic Cells (%) [2]: 80%
Population Normal (%) [2]: 60%
Population Pyknosed Nuclei (%) [2]: 9%
Population Tubulin-Different-Phenotype (%) [2]: 3%
Total Cell Count [2]: 89
Population Apoptotic (%) [3]: 69%
Population Fragmented Nuclei (%) [3]: 20%
Population Healthy Nuclei (%) [3]: 61%
Population Hoechst High Intensity Objects (%) [3]: 7%
Population Membrane Permeable-Phenotype (%) [3]: 7%
Population Mitochondria Different-Phenotype (%) [3]: 3%
Population Mitotic Cells (%) [3]: 30%
Population Normal (%) [3]: 92%
Population Pyknosed Nuclei (%) [3]: 18%
Population Tubulin-Different-Phenotype (%) [3]: 6%
Total Cell Count [3]: 231
Population Apoptotic (%) [4]: 60%
Population Fragmented Nuclei (%) [4]: 50%
Population Healthy Nuclei (%) [4]: 23%
Population Hoechst High Intensity Objects (%) [4]: 39%
Population Membrane Permeable-Phenotype (%) [4]: 0%
Population Mitochondria Different-Phenotype (%) [4]: 44%
Population Mitotic Cells (%) [4]: 40%
Population Normal (%) [4]: 60%
Population Pyknosed Nuclei (%) [4]: 26%
Population Tubulin-Different-Phenotype (%) [4]: 33%
Total Cell Count [4]: 63
Population Apoptotic (%) [5]: 60%
Population Fragmented Nuclei (%) [5]: 26%
Population Healthy Nuclei (%) [5]: 59%
Population Hoechst High Intensity Objects (%) [5]: 12%
Population Membrane Permeable-Phenotype (%) [5]: 6%
Population Mitochondria Different-Phenotype (%) [5]: 7%
Population Mitotic Cells (%) [5]: 39%
Population Normal (%) [5]: 87%
Population Pyknosed Nuclei (%) [5]: 13%
Population Tubulin-Different-Phenotype (%) [5]: 11%
Total Cell Count [5]: 194
Population Apoptotic (%) [6]: 50%
Population Fragmented Nuclei (%) [6]: 46%
Population Healthy Nuclei (%) [6]: 46%
Population Hoechst High Intensity Objects (%) [6]: 26%
Population Membrane Permeable-Phenotype (%) [6]: 12%
Population Mitochondria Different-Phenotype (%) [6]: 16%
Population Mitotic Cells (%) [6]: 50%
Population Normal (%) [6]: 73%
Population Pyknosed Nuclei (%) [6]: 6%
Population Tubulin-Different-Phenotype (%) [6]: 12%
Total Cell Count [6]: 90
Population Apoptotic (%) [7]: 55%
Population Fragmented Nuclei (%) [7]: 26%
Population Healthy Nuclei (%) [7]: 53%
Population Hoechst High Intensity Objects (%) [7]: 5%
Population Membrane Permeable-Phenotype (%) [7]: 5%
Population Mitochondria Different-Phenotype (%) [7]: 5%
Population Mitotic Cells (%) [7]: 44%
Population Normal (%) [7]: 94%
Population Pyknosed Nuclei (%) [7]: 19%
Population Tubulin-Different-Phenotype (%) [7]: 11%
Total Cell Count [7]: 237
Population Apoptotic (%) [8]: 40%
Population Fragmented Nuclei (%) [8]: 50%
Population Healthy Nuclei (%) [8]: 39%
Population Hoechst High Intensity Objects (%) [8]: 31%
Population Membrane Permeable-Phenotype (%) [8]: 21%
Population Mitochondria Different-Phenotype (%) [8]: 31%
Population Mitotic Cells (%) [8]: 60%
Population Normal (%) [8]: 68%
Population Pyknosed Nuclei (%) [8]: 10%
Population Tubulin-Different-Phenotype (%) [8]: 57%
Total Cell Count [8]: 70
